Laboratory results published in publication PMC3961564 (The Journal of investigative dermatology, 2013).

How the values were obtained:
[1] = molecular target: FN668-704, second half of anastellin, with cysteine at the C-terminus (human); assay: radioligand binding
[2] = molecular target: P4 (FN2043-2076) (human); assay: radioligand binding
[3] = molecular target: anastellin (FN630-704) with a Cys-tag at the C-terminus (human); assay: radioligand binding
[4] = molecular target: P3 (FN1853-1877) (human); assay: radioligand binding
[5] = system: FN-null fibroblasts; assay: FN-null cell survival on CBD/14 with peptide in solution; type: cell-based, mouse; conditions: serum-free DMEM, 1nM PDGF-BB, 3d, viable cells counted
Outline: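 Mouse FN-null fibroblasts were maintained in DMEM with 10% FBS. 96-well plates were precoated with 0.125μM GST-tagged CBD/14, blocked with 2% BSA for 2h and washed. Cells were seeded at 4,000/well for 4h at 37°C in serum-free DMEM, and BSA medium with soluble test compound ±1nM PDGF-BB was added. After 3d at 37°C, viable spread cells were counted in five 10x fields in three replicate wells (mean ± SD, n=15).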

[6] = molecular target: Recombinant PDGF-BB (platelet-derived growth factor-BB) (UniProt P01127); assay: SPR
[7] = system: cell growth; conditions: RWRPK by itself; ref Hocking et al., 2008; cited from earlier work
[8] = molecular target: 125I-PDGF-BB (125I-radiolabeled platelet-derived growth factor-BB) (UniProt P01127 82-190, 125I label (site not stated)); assay: radioligand binding
Sequence of 125I-PDGF-BB (125I-radiolabeled platelet-derived growth factor-BB) (UniProt P01127 82-190, 125I label (site not stated)) (P01127 82-190): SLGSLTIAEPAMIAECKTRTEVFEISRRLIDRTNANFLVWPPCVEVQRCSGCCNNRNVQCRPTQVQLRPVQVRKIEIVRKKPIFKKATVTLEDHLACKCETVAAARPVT

Sequence of Recombinant PDGF-BB (platelet-derived growth factor-BB) (P01127 82-190): as above

Question: For “125I-PDGF-BB (125I-radiolabeled platelet-derived growth factor-BB) (from UniProt P01127 82-190) (ligand)”, which Kd [1] is on record?
Answer: Its Kd is 80 nM.

Question: And the Kd [2]?
Answer: Its Kd is 56 nM.

Question: What about the Kd [3] of the same molecule?
Answer: Its Kd is 90 nM.

Question: And the Kd [4]?
Answer: Its Kd is 87 nM.

Question: With QWNAPQPSHISKYILRWRPK [Peptide P11] as the molecule, how does the “FN-null cell survival on CBD/14, peptide in solution” value (from here on “FN-null cell survival”) [5] read?
Answer: The value was “promoted PDGF-BB survival signals”.

Question: With QPSHISKYILRWRPK [Peptide P5] as the molecule, how does the “FN-null cell survival” value [5] read?
Answer: The value was “promoted PDGF-BB survival signals”.

Question: Which Kd [6] does the source give for “anastellin (FN630-704) with a Cys-tag at the C-terminus (domain or fragment)” here?
Answer: Its Kd is 22.9 nM.

Question: Which “Cell growth” value [7] does the source give for RWRPK here?
Answer: The value was “inhibits cell growth”.

Question: What about the “FN-null cell survival” value [5] of the same molecule?
Answer: Its value is “does not collaborate with PDGF-BB”.

B1: P1 (FN634-658) (peptide)
peptide: QPSHISKYILRWRPKNSVGRWKEAT
Question: For B1, which Kd [8] is on record?
Answer: The Kd was 250 nM.

B2: P2 (FN680-704) (peptide)
peptide: QLISHQQYGHQEVTRFDFTTTSTST
Question: Which Kd [8] does the source give for B2 here?
Answer: Its Kd is 110 nM.
